Jurkat NFkB inh – lowers PMA/ionomycin-induced NF-kB signal in Jurkat cells; PMA/ionomycin-induced NF-kB luciferase reporter, luminescence; 0.53% of 330,000 active; inhibition, % at 4 µM; in the data active = inhibition above about 50%
CHOP UPR activ – apoptotic UPR (CHOP) activation. CHO-CHOP luciferase reporter, luminescence; percent of tunicamycin response over DMSO baseline. activation, % at 10 µM. 0.34% of 330,000 active;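 active = at 10 µM dose, activation of 40% or more, normalized to positive control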;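 note: 100% = tunicamycin at 10 µg/mL and 0% = DMSO alone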
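Evaluation: % reporter activation, DMSO baseline versus tunicamycin full activation; System: CHO-CHOP luciferase reporter cell line; Input: 500 cells/well; Incubation: 6 h compound treatment, 37 °C; Measured by: Steady-Glo luciferase luminescence; Dosing: one dose, 10 µM in 0.5% DMSO; Buffer or medium: F12 medium, 10% FBS; Benchmarks: positive tunicamycin 10 µg/mL, negative DMSO alone.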
XBP1 UPR activ – activators of adaptive arm of unfolded protein response (XBP1); AID 463104; activation, % at 20 µM; CHO-XBP1 luciferase reporter, IRE1-XBP1 UPR activation, luminescence; percent of tunicamycin response, DMSO as zero; 0.33% of 330,000 active;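 active = versus positive control, 20 µM dose yields 30% or more activation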;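 note: 100% = tunicamycin at 10 µg/mL and 0% = DMSO only wells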
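Material – CHO cell line with stable XBP1 luciferase reporter · Buffer or medium – F12 plus 10% FBS · Compound – single point, 20 µM final compound, 1% DMSO · Schedule – 16-18 h cell attachment at 37 °C, then 6 h compound exposure · Signal – Steady-Glo luminescence read · Benchmarks – high control tunicamycin 10 µg/mL final, low control DMSO vehicle only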
CHOP inhibitor – blocks CHOP induction under ER stress; inhibition, % at 10 µM; CHO-K1 CHOP-promoter luciferase, tunicamycin-induced, 15-18 h; 3.8% of 220,000 active;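 active = compounds that reduced the stress-induced luciferase reporter signal by more than about 70% of percent inhibition, limit read from the data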;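 note: 0% = tunicamycin plus vehicle and 100% = wells without tunicamycin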
697 NFkB inh – inhibitors of the PMA/ionomycin-induced NF-kB reporter in 697 B cells; 697 B-cell NF-kB luciferase reporter, 16 h; AID 435022; 0.33% of 330,000 active; inhibition, % at 4 µM; in the data active = inhibition above about 35%
* hit, by the source's call; x = no result given. The sample as a whole holds a higher share of hits than the screen did.

SMILES	Jurkat NFkB inh	CHOP UPR activ	XBP1 UPR activ	CHOP inhibitor	697 NFkB inh
O=C(CC1SC(=O)N(Cc2ccccc2)C1=O)Nc1nccs1 (configuration not stated)	-16.1	1.8	-3.7	87.3*	-10.2
O=C(N/N=C/C1=C(N2CCOCC2)C(=C\c2ccccc2)/CC1)Nc1ccccc1	-8.3	28.3	16.5	82.2*	-58.9
CN(C(=O)c1cc(-c2ccccc2)on1)C1CCCCC1	-133.7	5.4	-4.5	x	-184.0
CN(C1=C(NC(=O)c2ccccc2)C(=O)c2ccccc2C1=O)C1CCS(=O)(=O)C1 (configuration not stated)	-12.4	-6.9	-4.2	106.8*	-36.9
O=C(/C=C/c1ccc2c(c1)OCO2)Nc1c(C(=O)O)[nH]c2ccccc12	7.5	2.4	0.3	6.2	2.1
CSc1ccc(/C=C(\C#N)C(=O)NC2CCCCC2)cc1	6.3	1.2	1.2	32.5	-23.3
Cc1nn(CC(=O)NCCCc2ccccc2)c(=O)c2cc3occc3n12	-4.8	3.0	-1.3	x	0.0
CC(C)Oc1ccc(C(=O)Nc2ccc(N3CCCCC3)cc2)cc1	-7.6	5.5	-2.4	70.7*	-37.5
COc1cc2c3nnc(-c4ccc(F)cc4)c-3cn(Cc3ccccc3F)c2cc1OC	x	x	x	87.8*	x
Cc1cccc(C)c1NC(=O)CN(C)S(=O)(=O)c1ccc(-c2ccc(=O)[nH]n2)s1	8.6	-1.9	-4.4	x	0.6
CCCCNC(=S)N(C)/N=C/c1c(C)[nH]c2ccccc12	-5.8	2.8	-0.6	72.4*	-21.8
CCCCOC(=O)c1cc(C)nc2ccc(Br)cc12	1.0	0.4	4.0	30.0	-5.1
CC1CCCN(c2nc3nonc3nc2Nc2ccccc2F)C1 (configuration not stated)	4.3	-1.5	-6.0	19.6	11.1
CC(C)(C)c1ccc(CSc2nnc(-c3ccccn3)n2Cc2ccco2)cc1	-21.3	1.1	1.0	93.8*	-79.3
Cc1ccc(S(=O)(=O)NNC(=O)Nc2ccc([N+](=O)[O-])cc2)c(C)c1	3.2	0.7	-4.6	x	17.9
c1ccc(-c2noc(CN3CCN(c4ccccc4)CC3)n2)cc1	3.8	0.9	-0.6	85.8*	5.1
CS(=O)(=O)c1ccc2nc(NC(=O)Nc3cccc(Cl)c3)sc2c1	-43.9	5.9	21.4	92.3*	-66.9
CCOC(=O)C1CCCN(S(=O)(=O)c2ccc(F)c(C(=O)Nc3ccc(F)c(F)c3)c2)C1 (configuration not stated)	0.1	-0.4	-1.3	76.3*	12.0
Cc1c(C=N)c(O)n(C)c(=O)c1C#N	-40.6	0.1	-2.7	-3.7	-1.0
Cc1ccc(CNC(=O)CO/N=C/c2ccc(C(C)(C)C)cc2)cc1	5.8	-1.0	-3.3	94.7*	-9.7
CC(C)CCNC(=O)NC(=O)CSc1nnc(-c2ccccc2Br)o1	1.8	-1.3	-2.2	86.6*	-1.9
C[C@H](CO)N1C[C@H](C)[C@@H](CN(C)C(=O)NC2CCCCC2)Oc2c(NS(=O)(=O)c3ccc(F)cc3)cccc2C1=O	-0.9	-0.1	-0.5	x	6.7
Cc1ccc(/C=C/C2=NN(Cc3ccccc3Cl)C(=O)CC2)cc1	11.3	-1.3	-2.0	73.7*	5.0
CCOC(=O)c1c(N)sc2c1CCC(CC)C2 (configuration not stated)	12.2	1.9	1.4	76.6*	17.4
O=C(/C=C/c1ccccc1)N1c2ccccc2Sc2ccc(C(F)(F)F)cc21	-2.2	0.1	-2.7	70.5*	-2.0
SMILES	Jurkat NFkB inh	CHOP UPR activ	XBP1 UPR activ	CHOP inhibitor	697 NFkB inh
Cc1cccn2c(=O)c3cc(C(=O)NC4CCS(=O)(=O)C4)sc3nc12 (configuration not stated)	13.1	2.0	-2.1	-14.6	13.6
CCn1nccc1C(=O)Nc1cc(Cl)ccc1Cl	1.6	0.1	-0.9	29.5	-6.5
CC(C)(C)c1ccc(/C=N/OCC(=O)NCc2ccc(F)cc2)cc1	-3.2	0.7	-0.2	75.1*	-48.1
c1ccc(-c2cc(-c3ccncc3)nc3ccc4ccccc4c23)cc1	5.3	1.9	1.6	88.8*	-12.6
CCCCCC1CC(CC(=O)NC(=S)Nc2ccc([N+](=O)[O-])cc2)C(=O)O1 (configuration not stated)	-10.0	-2.2	-5.7	85.0*	9.2
CCN(CC)CCNC(=O)C1(O)c2cc(Br)ccc2NC(=O)N1c1c(F)cccc1F (configuration not stated)	8.1	3.6	5.3	x	10.5

Assay outcomes from PubChem BioAssay.
